Test results taken from ChEMBL document CHEMBL1124744, “Development of a novel series of (2-quinolinylmethoxy)phenyl-containing compounds as high-affinity leukotriene D4 receptor antagonists. 2. Effects of an additional phenyl ring on receptor affinity” (J Med Chem, 1990).

Assays:
[1] = biological target: T1, Cysteinyl leukotriene receptor 1 (Cavia porcellus, UniProt Q2NNR5); experiment: Binding affinity against Cysteinyl leukotriene D4 receptor from guinea pig lung was determined using [3H]-LTD4 (0.2 nM)
T1 sequence (Q2NNR5 whole entry): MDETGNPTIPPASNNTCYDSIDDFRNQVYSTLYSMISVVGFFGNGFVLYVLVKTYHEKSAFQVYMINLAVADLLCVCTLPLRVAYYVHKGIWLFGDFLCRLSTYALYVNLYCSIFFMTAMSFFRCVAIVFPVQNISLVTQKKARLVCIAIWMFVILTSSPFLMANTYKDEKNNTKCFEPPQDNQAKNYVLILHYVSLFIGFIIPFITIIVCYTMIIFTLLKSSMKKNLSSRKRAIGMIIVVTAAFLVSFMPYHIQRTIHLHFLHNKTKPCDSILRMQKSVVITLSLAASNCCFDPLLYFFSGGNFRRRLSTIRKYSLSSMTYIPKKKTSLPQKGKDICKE
Summary of the method: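 Guinea pig lung membranes were used in a radioligand competition assay against 0.2 nM [3H]LTD4, with compounds at multiple concentrations. IC50 was determined graphically and converted to Ki. Values are means ± SEM of N separate experiments.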

Cavia porcellus [2] = organism: Cavia porcellus; experiment: Oral activity expressed as percent inhibition in LTD4-induced wheal assay in guinea pig at 3 uM; assay type: functional
Summary of the method: (§1)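 In guinea pigs, compounds were given orally 1 h before intradermal injection of 100 ng LTD4, and wheal inhibition was measured. Five animals were used per dose. ED50 was determined from at least three doses; single doses are reported as % inhibition in mg/kg.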

Cavia porcellus [3] = organism: Cavia porcellus; experiment: Inhibition of LTC4-induced contractions from guinea pig peripheral lung strips; assay type: functional
Summary of the method: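 Guinea pig peripheral lung strips were contracted with 0.2 nM LTC4, and inhibition was measured. IC50 was determined graphically; values are means ± SEM of N separate experiments.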

Cavia porcellus [4] = organism: Cavia porcellus; experiment: Oral activity expressed as effective dose in LTD4-induced wheal assay in guinea pig; assay type: functional; summary of the method: as §1
Cavia porcellus [5] = organism: Cavia porcellus; experiment: Oral activity expressed as percent inhibition in leukotriene mediated anaphylaxis assay in guinea pig at 30 uM; assay type: functional
Summary of the method: (§2)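 Guinea pigs immunized with ovalbumin were pretreated with pyrilamine, propranolol and indomethacin. Compounds were given orally 1 h before aerosol antigen challenge. Six animals were used per dose. ED50 was determined from at least three doses; single doses are reported as % inhibition in mg/kg.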

Cavia porcellus [6] = organism: Cavia porcellus; experiment: Oral activity expressed as percent inhibition in leukotriene mediated anaphylaxis assay in guinea pig at 10 uM; assay type: functional; summary of the method: as §2
[7] = biological target: T1, Cysteinyl leukotriene receptor 1; experiment: Binding affinity against Cysteinyl leukotriene D4 receptor from guinea pig lung was determined using [3H]LTD4
Summary of the method: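 Guinea pig lung membranes; competition against 0.2 nM [3H]LTD4 with test compounds at multiple concentrations. IC50 was determined graphically and converted to Ki. Values are means ± SEM of N separate experiments.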

[8] = biological target: T1, Cysteinyl leukotriene receptor 1; experiment: Inhibitory concentration of compound against binding of Cysteinyl leukotriene D4 receptor from guinea pig lung using [3H]LTD4
Cavia porcellus [9] = organism: Cavia porcellus; experiment: Oral activity expressed as effective dose in leukotriene mediated anaphylaxis assay in guinea pig; assay type: functional; summary of the method: as §2
Cavia porcellus [10] = organism: Cavia porcellus; experiment: Oral activity expressed as percent inhibition in LTD4-induced wheal assay in guinea pig at 9 uM; assay type: functional; summary of the method: as §1
Cavia porcellus [11] = organism: Cavia porcellus; experiment: Oral activity expressed as percent inhibition in LTD4-induced wheal assay in guinea pig at 18 uM; assay type: functional; conditions: in the assay text read “18 mg/kg” for “18 uM”; summary of the method: as §1
[12] = biological target: T1, Cysteinyl leukotriene receptor 1; experiment: Binding affinity against Cysteinyl leukotriene D4 receptor from guinea pig trachea using [3H]LTD4; conditions: read-out: pA2 (converted)
Cavia porcellus [13] = organism: Cavia porcellus; experiment: Oral activity expressed as percent inhibition in LTD4-induced wheal assay in guinea pig at 13 uM; assay type: functional
[14] = biological target: T2, Cysteinyl leukotriene receptor 1 (Cavia porcellus) (UniProt Q2NNR5); experiment: Binding affinity against Cysteinyl leukotriene D4 receptor from guinea pig lung was determined using [3H]LTD4 (0.2 nM) at compound concentration of 1 uM
T2 sequence (whole entry): T1 sequence (Q2NNR5 whole entry)

Cavia porcellus [15] = organism: Cavia porcellus; experiment: Inhibits leukotriene D4 in guinea pig by wheal essay at 9 uM concentration; assay type: functional; summary of the method: as §1
Cavia porcellus [16] = organism: Cavia porcellus; experiment: Inhibits leukotriene mediated anaphylaxis in guinea pig at 60 uM concentration; assay type: functional; summary of the method: as §2

| Compound | Ki [1] [nM] | IC50 (Cavia porcellus [3]) [nM] | Inhibition (Cavia porcellus [5]) [%] | other results |
| --- | --- | --- | --- | --- |
| C(=C\c1cccc(-c2nn[nH]n2)c1)/c1cccc(OCc2ccc3ccccc3n2)c1 | 8.5 | 20 | – | Inhibition (Cavia porcellus [2]): 15% |
| c1cc(COc2ccc(OCc3ccc4ccccc4n3)cc2)cc(OCc2nn[nH]n2)c1 | 8 | 9 | 27 | ED50 (Cavia porcellus [4]): 2.8 mg/kg |
| C(=C\c1ccc2ccccc2n1)/c1ccc(OCc2ccccc2Cc2nnn[nH]2)cc1 | 3.4 | – | – | Inhibition (Cavia porcellus [6]): 80% |
| O=S(=O)(Nc1cccc(OCc2ccc3ccccc3n2)c1)C(F)(F)F [RITOLUKAST] | – | – | – | Ki [7]: 35 nM |
| c1cc(COc2ccc(-c3nn[nH]n3)cc2)cc(OCc2ccc3ccccc3n2)c1 | 2.9 | 14 | -9 | – |
| COc1cc(-c2nn[nH]n2)ccc1OCc1ccc(OCc2ccc3ccccc3n2)cc1 | 22 | – | – | – |
| O=C(O)c1ccccc1Nc1cccc(OCc2ccc3ccccc3n2)c1 [SR-2640] | – | – | – | IC50 [8]: 23 nM |
| c1cc(OCc2ccc(-c3nnn[nH]3)cc2)cc(OCc2ccc3ccccc3n2)c1 | 10 | 12 | – | ED50 (Cavia porcellus [9]): 10 mg/kg; ED50 (Cavia porcellus [4]): 6.5 mg/kg |
| c1cc(OCc2ccc3ccccc3n2)cc(OCc2ccccc2-c2nnn[nH]2)c1 | 20 | 19 | – | – |
| c1ccc2nc(COc3ccc(COc4ccc(-c5nn[nH]n5)cc4)cc3)ccc2c1 | 31 | 44 | 64 | ED50 (Cavia porcellus [4]): 8 mg/kg |
| COc1cc(-c2nn[nH]n2)ccc1COc1cccc(OCc2ccc3ccccc3n2)c1 | 4.3 | 9 | 45 | Inhibition (Cavia porcellus [10]): 22% |
| c1ccc2nc(COc3ccc(OCc4ccc(Cc5nnn[nH]5)cc4)cc3)ccc2c1 | 8.5 | 12 | – | ED50 (Cavia porcellus [9]): 30 mg/kg; Inhibition (Cavia porcellus [10]): 34% |
| COc1cc(COc2cccc(OCc3ccc4ccccc4n3)c2)cc(-c2nn[nH]n2)c1 | 7 | 6.3 | – | Inhibition (Cavia porcellus [6]): 17%; ED50 (Cavia porcellus [4]): 38 mg/kg |
| COc1cc(-c2nn[nH]n2)ccc1OCc1cccc(OCc2ccc3ccccc3n2)c1 | 16 | 36 | 9 | – |
| c1cc(COc2ccc(OCc3ccc4ccccc4n3)cc2)cc(Cc2nnn[nH]2)c1 | 8 | 34 | – | Inhibition (Cavia porcellus [6]): 64%; ED50 (Cavia porcellus [4]): 3 mg/kg |
| c1cc(OCc2ccc(OCc3nn[nH]n3)cc2)cc(OCc2ccc3ccccc3n2)c1 | 2.2 | 8 | 82 | Inhibition (Cavia porcellus [11]): 59% |
| CN(C)C(=O)CCSC(SCCC(=O)O)c1cccc(/C=C/c2ccc3ccc(Cl)cc3n2)c1 (centres undefined) [MK-571] | – | – | – | Kb [12]: 1 nM |
| c1cc(OCc2cccc(OCc3nn[nH]n3)c2)cc(OCc2ccc3ccccc3n2)c1 | 13 | 24 | 64 | Inhibition (Cavia porcellus [11]): 37% |

| Compound | Ki [1] [nM] | IC50 (Cavia porcellus [3]) [nM] | Inhibition (Cavia porcellus [5]) [%] | other results |
| --- | --- | --- | --- | --- |
| c1cc(OCc2cccc(-c3nn[nH]n3)c2)cc(OCc2ccc3ccccc3n2)c1 | 16 | – | 83 | Inhibition (Cavia porcellus [11]): 45% |
| c1cc(COc2ccc(OCc3ccc4ccccc4n3)cc2)cc(-c2nn[nH]n2)c1 | 2.2 | 2 | – | Inhibition (Cavia porcellus [6]): 33%; ED50 (Cavia porcellus [4]): 2 mg/kg |
| c1cc(COc2cccc(-c3nn[nH]n3)c2)cc(OCc2ccc3ccccc3n2)c1 | 5.3 | 20 | 45 | ED50 (Cavia porcellus [4]): 28 mg/kg |
| COc1cc(OCc2ccc(OCc3ccc4ccccc4n3)cc2)cc(-c2nn[nH]n2)c1 | 7.5 | 13 | – | Inhibition (Cavia porcellus [13]): 26% |
| CCCc1c(OCC(O)COc2ccc3c(=O)cc(C(=O)O)oc3c2CCC)ccc(C(C)=O)c1O (centres undefined) [FPL-55712] | – | 940 | – | – |
| Clc1ccc2ccc(/C=C/c3ccc(OCc4ccccc4Cc4nnn[nH]4)cc3)nc2c1 | 2.5 | – | – | – |
| c1cc(CCc2cccc(-c3nn[nH]n3)c2)cc(OCc2ccc3ccccc3n2)c1 | 17 | 20 | – | ED50 (Cavia porcellus [9]): 24 mg/kg; Inhibition (Cavia porcellus [11]): 44% |
| COc1cc(OCc2cccc(OCc3ccc4ccccc4n3)c2)cc(-c2nnn[nH]2)c1 | 10 | – | – | – |
| Clc1ccc2ccc(COc3ccc(OCc4ccccc4Cc4nnn[nH]4)cc3)nc2c1 | 2.5 | – | – | – |
| c1cc(OCc2ccc3ccccc3n2)cc(OCc2ccccc2OCc2nn[nH]n2)c1 | 17 | 27 | – | ED50 (Cavia porcellus [9]): 10 mg/kg; Inhibition (Cavia porcellus [11]): 42% |
| c1cc(OCc2ccc(Cc3nnn[nH]3)cc2)cc(OCc2ccc3ccccc3n2)c1 | 7.3 | 20 | – | ED50 (Cavia porcellus [9]): 30 mg/kg; ED50 (Cavia porcellus [4]): 6.8 mg/kg |
| c1ccc(Cc2nn[nH]n2)c(COc2ccc(OCc3ccc4ccccc4n3)cc2)c1 [RG-12525] | 3 | 2.7 | – | Kb [14]: 3 nM; ED50 (Cavia porcellus [9]): 2.2 mg/kg; ED50 (Cavia porcellus [4]): 4.9 mg/kg |
| c1ccc(OCc2nn[nH]n2)c(COc2ccc(OCc3ccc4ccccc4n3)cc2)c1 | 2.1 | 4.2 | – | Inhibition (Cavia porcellus [6]): 61%; Inhibition (Cavia porcellus [2]): 45% |
| COC(=O)c1ccc(COc2cccc(OCc3ccc4ccccc4n3)c2)c(OCc2nn[nH]n2)c1 | 8 | 16 | 9 | – |
| c1cc(OCc2ccc3ccccc3n2)cc(OCc2ccccc2Cc2nnn[nH]2)c1 | 12 | 9.5 | 75 | Inhibition (Cavia porcellus [11]): 17% |
| O=C(O)c1cccc(COc2cccc(OCc3ccc4ccccc4n3)c2)c1 | 40 | 100 | – | Inhibition (Cavia porcellus [15]): 7%; Inhibition (Cavia porcellus [16]): 60% |
| c1cc(COc2cccc(OCc3ccc4ccccc4n3)c2)cc(Cc2nnn[nH]2)c1 | 10 | 12 | – | ED50 (Cavia porcellus [9]): 10 mg/kg; ED50 (Cavia porcellus [4]): 1.8 mg/kg |
| O=C(O)c1ccc(COc2cccc(OCc3ccc4ccccc4n3)c2)cc1 | 90 | 75 | – | – |
